Measurements published in ChEMBL document CHEMBL3526116, “Toxicological evaluation of acyl glucuronides of nonsteroidal anti-inflammatory drugs using human embryonic kidney 293 cells stably expressing human UDP-glucuronosyltransferase and human hepatocytes” (Drug Metab Dispos, 2011).
One block for each compound: values may come before it.

Assays:
[1] = molecular target: T1, UDP-glucuronosyltransferase 1A3 (Homo sapiens, UniProt P35503); test: Activity of human UGT1A3 expressed in HEK293 cells assessed as enzyme-mediated compound formation per 2 x 10^5 cells treated with diclofenac at 0.1 mM measured at 24 hrs by LC-MS/MS analysis; assay type: ADME, cell-based; conditions: hek293, 24 h, 100 µM
T1 sequence (P35503 whole entry): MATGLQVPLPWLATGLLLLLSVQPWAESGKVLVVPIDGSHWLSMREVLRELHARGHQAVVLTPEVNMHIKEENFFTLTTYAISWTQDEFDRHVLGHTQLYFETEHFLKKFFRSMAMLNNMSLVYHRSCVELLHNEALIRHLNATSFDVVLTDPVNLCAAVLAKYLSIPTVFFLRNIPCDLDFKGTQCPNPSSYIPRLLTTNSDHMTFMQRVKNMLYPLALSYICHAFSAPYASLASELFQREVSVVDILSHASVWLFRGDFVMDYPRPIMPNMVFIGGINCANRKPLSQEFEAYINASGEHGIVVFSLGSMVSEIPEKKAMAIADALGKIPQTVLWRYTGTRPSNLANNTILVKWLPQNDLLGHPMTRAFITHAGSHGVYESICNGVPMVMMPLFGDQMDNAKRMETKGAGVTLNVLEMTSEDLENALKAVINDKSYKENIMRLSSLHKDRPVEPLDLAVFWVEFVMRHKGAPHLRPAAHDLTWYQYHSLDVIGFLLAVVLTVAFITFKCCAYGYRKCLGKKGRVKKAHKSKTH
In short: (§1)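 HEK293 stably expressing human UGT1A3 (G418-selected), 2 x 10^5 cells/well in 1 mL DMEM with 0.5% FBS, exposed immediately to drug for 6, 12 or 24 h; DMSO ≤0.1% final. Cells and medium separated by centrifugation, cell fraction resuspended in PBS; aliquots mixed 1:1 with methanol/acetic acid (100:1), spun, supernatant analysed by LC-MS/MS. Triplicate determinations, mean ± SD.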

Hepatocyte [2] = test: Drug level in human hepatocytes assessed per 2 x 10^5 cells treated with diclofenac at 0.1 mM measured at 6 hrs by LC-MS/MS analysis in absence of acyl glucuronidation inhibitor (-)-borneol; assay type: ADME, cell-based; conditions: 100 µM
[3] = Drug level in cell culture medium treated with diclofenac at 0.1 mM measured at 6 hrs by LC-MS/MS analysis in absence of acyl glucuronidation inhibitor (-)-borneol; assay type: physicochemical; conditions: 100 µM
[4] = Drug level in cell culture medium treated with diclofenac at 0.1 mM measured at 6 hrs by LC-MS/MS analysis in presence of acyl glucuronidation inhibitor (-)-borneol; assay type: physicochemical; conditions: 100 µM
[5] = molecular target: T1, UDP-glucuronosyltransferase 1A3; test: Activity of human UGT1A3 expressed in HEK293 cells assessed as enzyme-mediated compound formation in cell culture medium treated with diclofenac at 0.1 mM measured at 6 to 24 hrs by LC-MS/MS analysis; assay type: ADME, cell-based; conditions: hek293, 100 µM; in short: as §1
[6] = molecular target: T1, UDP-glucuronosyltransferase 1A3; test: Activity of human UGT1A3 expressed in HEK293 cells assessed as enzyme-mediated compound formation in cell culture medium treated with diclofenac at 0.1 mM by LC-MS/MS analysis; assay type: ADME, cell-based; conditions: hek293, 100 µM, TDE = time-dependent effect; in short: as §1
Hepatocyte [7] = test: Drug level in human hepatocytes assessed per 2 x 10^5 cells treated with diclofenac at 0.1 mM measured at 6 hrs by LC-MS/MS analysis in presence of acyl glucuronidation inhibitor (-)-borneol; assay type: ADME, cell-based; conditions: 100 µM
[8] = molecular target: T1, UDP-glucuronosyltransferase 1A3; test: Activity of human UGT1A3 expressed in HEK293 cells assessed as enzyme-mediated compound formation per 2 x 10^5 cells treated with ketoprofen at 1 mM measured at 24 hrs by LC-MS/MS analysis; assay type: ADME, cell-based; conditions: hek293, 24 h, 1000 µM; in short: as §1
Hepatocyte [9] = test: Drug level in human hepatocytes assessed per 2 x 10^5 cells treated with ketoprofen at 1 mM measured at 6 hrs by LC-MS/MS analysis in absence of acyl glucuronidation inhibitor (-)-borneol; assay type: ADME, cell-based; conditions: 1000 µM
[10] = Drug level in cell culture medium treated with ketoprofen at 1 mM measured at 6 hrs by LC-MS/MS analysis in absence of acyl glucuronidation inhibitor (-)-borneol; assay type: physicochemical; conditions: 1000 µM
[11] = Drug level in cell culture medium treated with ketoprofen at 1 mM measured at 6 hrs by LC-MS/MS analysis in presence of acyl glucuronidation inhibitor (-)-borneol; assay type: physicochemical; conditions: 1000 µM
Nucleic Acid [12] = test: Ratio of drug level in human hepatocytes to HEK293 cells expressing UGT1A3 treated with ketoprofen at 1 mM; assay type: ADME, cell-based, Hepatocyte; conditions: 1000 µM
In short: (§2)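 Acyl glucuronide in cell fraction (pmol/2 x 10^5 cells) by LC-MS/MS after 6 h exposure in human hepatocytes without (-)-borneol, set against HEK/UGT1A3 cells (2 x 10^5 cells/well, DMEM with 0.5% FBS) exposed to the same drug level; cells pelleted at 3000 x g, resuspended in PBS, extracted with methanol/acetic acid.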

[13] = molecular target: T1, UDP-glucuronosyltransferase 1A3; test: Activity of human UGT1A3 expressed in HEK293 cells assessed as enzyme-mediated compound formation in cell culture medium treated with ketoprofen at 1 mM measured at 6 to 24 hrs by LC-MS/MS analysis; assay type: ADME, cell-based; conditions: hek293, 1000 µM; in short: as §1
[14] = molecular target: T1, UDP-glucuronosyltransferase 1A3; test: Activity of human UGT1A3 expressed in HEK293 cells assessed as enzyme-mediated compound formation in cell culture medium treated with ketoprofen at 1 mM by LC-MS/MS analysis; assay type: ADME, cell-based; conditions: hek293, 1000 µM, TDE = time-dependent effect; in short: as §1
Hepatocyte [15] = test: Drug level in human hepatocytes assessed per 2 x 10^5 cells treated with ketoprofen at 1 mM measured at 6 hrs by LC-MS/MS analysis in presence of acyl glucuronidation inhibitor (-)-borneol; assay type: ADME, cell-based; conditions: 1000 µM
[16] = molecular target: T1, UDP-glucuronosyltransferase 1A3; test: Activity of human UGT1A3 expressed in HEK293 cells assessed as enzyme-mediated compound formation per 2 x 10^5 cells treated with naproxen at 1 mM measured at 24 hrs by LC-MS/MS analysis; assay type: ADME, cell-based; conditions: hek293, 24 h, 1000 µM; in short: as §1
[17] = Drug level in cell culture medium treated with naproxen at 1 mM measured at 6 hrs by LC-MS/MS analysis in absence of acyl glucuronidation inhibitor (-)-borneol; assay type: physicochemical; conditions: 1000 µM
[18] = Drug level in cell culture medium treated with naproxen at 1 mM measured at 6 hrs by LC-MS/MS analysis in presence of acyl glucuronidation inhibitor (-)-borneol; assay type: physicochemical; conditions: 1000 µM
Nucleic Acid [19] = test: Ratio of drug level in human hepatocytes to HEK293 cells expressing UGT1A3 treated with naproxen at 1 mM; assay type: ADME, cell-based, Hepatocyte; conditions: 1000 µM; in short: as §2
[20] = molecular target: T1, UDP-glucuronosyltransferase 1A3; test: Activity of human UGT1A3 expressed in HEK293 cells assessed as enzyme-mediated compound formation in cell culture medium treated with naproxen at 1 mM measured at 6 to 24 hrs by LC-MS/MS analysis; assay type: ADME, cell-based; conditions: hek293, 1000 µM; in short: as §1
[21] = molecular target: T1, UDP-glucuronosyltransferase 1A3; test: Activity of human UGT1A3 expressed in HEK293 cells assessed as enzyme-mediated compound formation in cell culture medium treated with naproxen at 1 mM by LC-MS/MS analysis; assay type: ADME, cell-based; conditions: hek293, 1000 µM, TDE = time-dependent effect; in short: as §1
Hepatocyte [22] = test: Drug level in human hepatocytes assessed per 2 x 10^5 cells treated with naproxen at 1 mM measured at 6 hrs by LC-MS/MS analysis in presence of acyl glucuronidation inhibitor (-)-borneol; assay type: ADME, cell-based; conditions: 1000 µM
Hepatocyte [23] = test: Drug level in human hepatocytes assessed per 2 x 10^5 cells treated with naproxen at 1 mM measured at 6 hrs by LC-MS/MS analysis in absence of acyl glucuronidation inhibitor (-)-borneol; assay type: ADME, cell-based; conditions: 1000 µM

Drug metabolism [1]: 3.8 pmol | Drug metabolism (Hepatocyte [2]): 59.6 pmol | Drug metabolism [3]: 2816.1 pmol/mL | Drug metabolism [4]: 610.5 pmol/mL | Drug metabolism [5]: 104 pmol/mL | Drug metabolism [6]: tde | Drug metabolism (Hepatocyte [7]): 15.1 pmol
SMILES: O=C(Cc1ccccc1Nc1c(Cl)cccc1Cl)O[C@@H]1O[C@H](C(=O)O)[C@@H](O)[C@H](O)[C@H]1O

Drug metabolism [8]: 0.2 pmol | Drug metabolism (Hepatocyte [9]): 6.8 pmol | Drug metabolism [10]: 436.8 pmol/mL | Drug metabolism [11]: 54.9 pmol/mL | Ratio (Nucleic Acid [12]): 6 | Drug metabolism [13]: 6.3 pmol/mL | Drug metabolism [14]: tde | Drug metabolism (Hepatocyte [15]): 1.7 pmol
SMILES: CC(C(=O)O[C@@H]1O[C@H](C(=O)O)[C@@H](O)[C@H](O)[C@H]1O)c1cccc(C(=O)c2ccccc2)c1 (stereo partly drawn)

Drug metabolism [16]: 4.5 pmol | Drug metabolism [17]: 1323.9 pmol/mL | Drug metabolism [18]: 393.7 pmol/mL | Ratio (Nucleic Acid [19]): 6 | Drug metabolism [20]: 137 pmol/mL | Drug metabolism [21]: tde | Drug metabolism (Hepatocyte [22]): 10.3 pmol | Drug metabolism (Hepatocyte [23]): 33.6 pmol
SMILES: COc1ccc2cc([C@H](C)C(=O)O[C@@H]3O[C@H](C(=O)O)[C@@H](O)[C@H](O)[C@H]3O)ccc2c1
